This is an account of results in ChEMBL document CHEMBL5390224, “Design, synthesis, and biological evaluation of a novel series of 1,2,4-oxadiazole inhibitors of SLACK potassium channels: Identification of in vitro tool VU0935685” (Bioorg Med Chem, 2023).

Data set [1] can be described thus: Inhibition of wild-type human SLACK expressed in HEK293 cells by thallium flux assay. The data set is classed as cell-based. The method in brief:
(§1)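 Stable monoclonal HEK293 lines (WT or A934T SLACK) plated 20,000 cells/well; loaded 1 h at room temperature with Thallo-AM dye, 1.25 mM probenecid, masking dye, 0.3% Pluronic F-127 in buffer with 2.7 mM RbCl, pH 7.3. Compound preincubated 120 s, then Tl2SO4 stimulus (2.5 mM); fluorescence read 120 s. Concentration–response 1.5 nM–30 μM in half-log steps, ≥3 replicate wells.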

Data set [2] has as its system HEK293. Kind of data set: Inhibition of wild-type human SLACK expressed in HEK293 cells assessed as efficacy at 30 uM by thallium flux assay relative to control. The format is cell-based. The method in brief:
as §1

Data set [3] addresses T1, Potassium channel subfamily T member 2 (Homo sapiens, UniProt Q6UVM3).
T1 sequence (Q6UVM3 whole entry): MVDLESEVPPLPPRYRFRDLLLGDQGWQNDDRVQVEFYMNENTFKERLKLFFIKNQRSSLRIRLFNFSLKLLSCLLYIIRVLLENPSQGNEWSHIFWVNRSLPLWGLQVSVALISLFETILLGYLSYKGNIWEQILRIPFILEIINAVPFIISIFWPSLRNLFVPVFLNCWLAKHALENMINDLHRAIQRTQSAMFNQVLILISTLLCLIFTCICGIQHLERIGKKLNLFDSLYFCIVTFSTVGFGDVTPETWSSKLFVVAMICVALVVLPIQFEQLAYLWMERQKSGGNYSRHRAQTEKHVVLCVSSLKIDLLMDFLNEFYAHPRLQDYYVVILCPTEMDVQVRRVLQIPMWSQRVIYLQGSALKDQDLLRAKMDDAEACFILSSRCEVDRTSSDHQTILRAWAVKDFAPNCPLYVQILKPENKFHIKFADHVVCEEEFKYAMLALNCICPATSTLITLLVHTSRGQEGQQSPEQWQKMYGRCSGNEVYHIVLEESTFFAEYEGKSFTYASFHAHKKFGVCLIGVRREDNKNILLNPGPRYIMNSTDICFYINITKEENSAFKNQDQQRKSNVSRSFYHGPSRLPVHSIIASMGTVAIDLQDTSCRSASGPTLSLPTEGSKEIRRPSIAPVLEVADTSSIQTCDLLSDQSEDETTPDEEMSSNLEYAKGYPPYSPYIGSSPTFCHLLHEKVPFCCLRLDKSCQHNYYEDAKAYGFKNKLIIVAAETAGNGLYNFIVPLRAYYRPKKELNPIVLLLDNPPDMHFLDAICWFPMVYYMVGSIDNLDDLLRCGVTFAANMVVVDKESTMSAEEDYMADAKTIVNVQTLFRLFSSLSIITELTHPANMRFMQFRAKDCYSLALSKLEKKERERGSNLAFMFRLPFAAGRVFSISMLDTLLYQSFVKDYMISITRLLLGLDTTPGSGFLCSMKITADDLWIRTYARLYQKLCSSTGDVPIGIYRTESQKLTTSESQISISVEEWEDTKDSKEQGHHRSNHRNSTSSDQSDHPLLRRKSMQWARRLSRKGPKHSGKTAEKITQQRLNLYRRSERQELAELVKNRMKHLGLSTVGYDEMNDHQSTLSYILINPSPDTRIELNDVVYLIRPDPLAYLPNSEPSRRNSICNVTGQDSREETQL
Kind of data set: Inhibition of SLICK (unknown origin) expressed in HEK293 cells by thallium flux assay. The format is cell-based.

The nature of data set [4]: Inhibition of human SLACK A934T mutant expressed in HEK293 cells by thallium flux assay. The data set is classed as cell-based. The method in brief:
as §1

In the next data set the test system is CHO. Kind of data set: Inhibition of wild-type human SLACK expressed in CHO cells assessed as efficacy at 30 uM by whole cell voltage clamp electrophysiology assay. The data set is classed as cell-based. The conditions noted are these: Cricetulus griseus.
A short description of data set [5]: Plasma protein binding in mouse assessed as unbound fraction by equilibrium dialysis method. The format is ADME, cell-free. The method in brief:
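Equilibrium dialysis, 12–14 K MWCO cellulose membrane: plasma spiked to 5 μM final versus 25 mM phosphate buffer pH 7.4, 6 h at 37 °C, shaking 200 rpm. Both sides matrix-matched, acetonitrile extraction with internal standard, LC/MS/MS quantitation. Triplicate.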

Data set [6] concerns the target T2, Potassium channel subfamily T member 2 (Homo sapiens) (UniProt Q6UVM3).
T2 sequence (whole entry): T1 sequence (Q6UVM3 whole entry)
Kind of data set: Inhibition of SLICK (unknown origin) expressed in HEK293 cells assessed as efficacy at 30 uM by thallium flux assay relative to control. The data set is classed as cell-based.

Data set [7] in a line: Inhibition of wild-type human SLACK expressed in CHO cells by whole cell voltage clamp electrophysiology assay. The format is cell-based. The conditions noted are these: Cricetulus griseus. In a few lines:
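Automated whole-cell patch clamp at room temperature. External (mM): NaCl 105, KCl 4, MgCl2 1, CaCl2 5, HEPES 10, NMDG-Cl 40, pH 7.4. Internal: NaCl 70, KF 70, KCl 10, EGTA 5, HEPES 5, pH 7.2. Concentrations 0.125–30 μM in half-log steps, ≥3 cells per series.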

Data set [8] has as its system HEK293. In words: Inhibition of human SLACK A934T mutant expressed in HEK293 cells assessed as efficacy at 30 uM by thallium flux assay relative to control. The format is cell-based. In a few lines:
as §1

Data set [9] has as its target Calcium-activated potassium channel subunit alpha-1 (Homo sapiens) (UniProt Q12791). Kind of data set: Inhibition of Maxi-K (unknown origin) expressed in HEK293 cells assessed as efficacy at 30 uM by thallium flux assay relative to control. The data set is classed as cell-based.
Data set [10] shares this target. In words: Inhibition of Maxi-K (unknown origin) expressed in HEK293 cells by thallium flux assay. The format is cell-based.
Data set [11] is described as follows: Metabolic stability in mouse liver microsomes assessed as compound remaining measured after 10 min in presence of NADPH. The data set is classed as ADME, Microsome. The method in brief: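 Mouse liver microsomes (0.5 mg/mL) with compound (5 μM) preincubated 5 min at 37 °C in 100 mM potassium phosphate, pH 7.4. Reaction started with NADPH (1 mM) plus MgCl2 (3 mM). Samples at 0 and 10 min quenched in cold acetonitrile with internal standard; percent remaining by LC/MS/MS.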

Structures are written as SMILES. pIC50: −log10 of the molar value. The source made the active and inactive calls. The rule behind the calls is not given here.

Chain of Calcium-activated potassium channel subunit alpha-1 (Homo sapiens) (Q12791 whole entry): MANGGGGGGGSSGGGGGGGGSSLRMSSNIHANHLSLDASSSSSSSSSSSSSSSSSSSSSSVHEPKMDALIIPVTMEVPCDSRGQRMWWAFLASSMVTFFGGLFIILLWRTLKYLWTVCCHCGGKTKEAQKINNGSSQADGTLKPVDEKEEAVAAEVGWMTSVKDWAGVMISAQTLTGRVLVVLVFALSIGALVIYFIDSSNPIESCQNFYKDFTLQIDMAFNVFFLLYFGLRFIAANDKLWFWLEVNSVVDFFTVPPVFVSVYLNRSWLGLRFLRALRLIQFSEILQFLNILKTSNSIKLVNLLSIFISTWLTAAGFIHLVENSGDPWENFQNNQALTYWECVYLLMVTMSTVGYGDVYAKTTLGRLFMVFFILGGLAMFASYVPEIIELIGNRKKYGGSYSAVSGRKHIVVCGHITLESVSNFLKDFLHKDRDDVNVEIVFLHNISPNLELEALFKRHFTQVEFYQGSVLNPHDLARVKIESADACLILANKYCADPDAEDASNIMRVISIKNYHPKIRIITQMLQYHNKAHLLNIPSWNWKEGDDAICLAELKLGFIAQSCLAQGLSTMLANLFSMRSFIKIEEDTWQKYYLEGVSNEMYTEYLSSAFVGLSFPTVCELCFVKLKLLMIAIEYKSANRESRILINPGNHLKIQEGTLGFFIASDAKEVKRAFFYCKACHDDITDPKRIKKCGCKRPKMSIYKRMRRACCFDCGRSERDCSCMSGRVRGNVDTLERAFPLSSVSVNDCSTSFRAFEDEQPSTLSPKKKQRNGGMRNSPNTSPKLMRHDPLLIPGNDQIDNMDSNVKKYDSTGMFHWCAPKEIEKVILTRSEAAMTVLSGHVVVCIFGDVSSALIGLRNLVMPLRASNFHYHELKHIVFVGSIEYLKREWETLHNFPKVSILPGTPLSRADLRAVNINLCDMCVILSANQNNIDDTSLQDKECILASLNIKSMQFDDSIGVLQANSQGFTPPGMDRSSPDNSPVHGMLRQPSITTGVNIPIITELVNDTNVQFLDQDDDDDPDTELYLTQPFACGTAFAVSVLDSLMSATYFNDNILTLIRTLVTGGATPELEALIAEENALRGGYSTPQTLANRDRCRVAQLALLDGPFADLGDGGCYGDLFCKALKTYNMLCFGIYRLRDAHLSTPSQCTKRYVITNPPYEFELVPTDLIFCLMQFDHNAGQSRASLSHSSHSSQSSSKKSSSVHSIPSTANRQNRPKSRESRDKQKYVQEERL

In general, pIC50 refers to −log10 of the IC50, conventionally taken in molar units. In [1], `CCOc1ccccc1S(=O)(=O)N1CC(c2nc(-c3ccc(F)cc3F)no2)C1` gave a pIC50 of 5.19. Further, the Efficacy in the data set with HEK293 [2] stood at 93%.

For the compound `CCOc1ccccc1S(=O)(=O)N1CC(c2nc(-c3cccs3)no2)C1`, in data set [1], the pIC50 was 5.16. The Efficacy in the data set on HEK293 [2] was determined as 99%.

In the case of `CC(C)Oc1ccccc1S(=O)(=O)N1CC(c2nc(-c3ccsc3)no2)C1`, the pIC50 is under 5.00 in [3], 5.96 in [4] and 5.96 in [7]. Also, the Efficacy worked out at 101% in the data set on CHO, 47% in data set [6], 109% in the data set on HEK293 [8] and 103% in the data set on HEK293 [2]. Further, the Fu in data set [5] was under 0.01. In addition, the Efficacy entry in [9] was “inactive”. For the same compound, the inhibition result in data set [10] is “inactive”. For the same compound, in data set [11], the Activity is recorded as under 10%.

Consider `CCOc1ccccc1S(=O)(=O)N1CC(c2nc(-c3ccc(F)cc3)no2)C1`, for which the pIC50 in [3] was 5.64; in data set [4], 6.00; in data set [1], 5.49; in [7], 6.00. For the same compound, the Efficacy was 101% in the data set with CHO; 101% in the data set on CHO (tested as the 2H-labelled form); 50% in data set [6]; 55% in [6] (tested as the 2H-labelled form); 110% with HEK293 [8]; 83% with HEK293 [8] (tested as the 2H-labelled form). Further, the Efficacy with HEK293 [2] was determined as 105%; with HEK293 [2] (tested as the 2H-labelled form), 100%. The Fu in data set [5] was determined as 0.012. In addition, the Efficacy result in [9] and in data set [9] (tested as the 2H-labelled form) was “inactive” throughout. Besides, the inhibition result in data set [10] and in [10] (tested as the 2H-labelled form) was “inactive” each time. Moreover, the Activity in data set [11] stood at 58%.

In turn, `CCOc1ccccc1S(=O)(=O)N1CC(c2nc(-c3ccc(Cl)cc3F)no2)C1` gave a pIC50 in data set [1] of 5.14. Besides, the Efficacy with HEK293 [2] came to 99%.

On to `O=S(=O)(c1cccc2c1OCCC2)N1CC(c2nc(-c3ccc(F)cc3)no2)C1`, for which the negative logarithm of the IC50 (pIC50) in data set [3] was under 5.00; in [4], 5.59; in [7], 5.79. The Efficacy amounted to 100% with CHO, 55% in data set [6], 104% in the data set with HEK293 [8] and 93% in the data set on HEK293 [2]. In addition, the Fu in data set [5] is under 0.01. Moreover, the Efficacy entry in [9] is “inactive”. For the same compound, the inhibition entry in [10] was “inactive”. Also, the Activity in data set [11] came to 19%.

As to `O=S(=O)(c1ccccc1OCC(F)(F)F)N1CC(c2nc(-c3ccc(F)cc3)no2)C1`, the pIC50 in data set [3] was under 5.00; in [4], 5.60; in data set [7] it was 5.75. In addition, the Efficacy in the data set with CHO was determined as 100%; in data set [6] it was 27%; in the data set with HEK293 [8], 72%; with HEK293 [2], 91%. Moreover, the Fu in data set [5] was found to be 0.012. Moreover, the Efficacy result in [9] was “inactive”. Also, in data set [10], the inhibition result was “inactive”. Also, the Activity in [11] is listed as 57%.

In turn, `CCOc1ccccc1S(=O)(=O)N1CC(c2nc(-c3ccc(C(F)(F)F)cc3)no2)C1` showed a pIC50 in data set [1] of 5.42. The Efficacy in the data set with HEK293 [2] amounted to 95%.

Compound `CCOc1ccccc1S(=O)(=O)N1CC[C@@H](c2nc(-c3ccc(F)cc3)no2)C1` had a pIC50 in data set [1] of under 5.00. In the data set with HEK293 [2], the Efficacy came out at 31%.

Consider `CCOc1ccccc1S(=O)(=O)N1CC(c2nc(-c3cnsc3)no2)C1`, for which the negative-log IC50 (pIC50) in [1] is 5.18. Further, in the data set with HEK293 [2], the Efficacy was determined as 106%.

Consider `CCOc1ccccc1S(=O)(=O)N1CCC(c2nc(-c3ccc(F)cc3)no2)CC1`, for which the pIC50 in [3] was under 5.00; in data set [4], 5.37; in data set [7], 5.75. The Efficacy in the data set with CHO turned out to be 100%; in data set [6] it was 35%; in the data set with HEK293 [8], 129%; with HEK293 [2], 105%. The Fu in data set [5] is given as under 0.01. In addition, in data set [9], the Efficacy result was “inactive”. Moreover, in data set [10], the inhibition result is “inactive”. In addition, the Activity in data set [11] worked out at 21%.

As for `O=S(=O)(c1cccc2cccnc12)N1CC(c2nc(-c3ccc(F)cc3)no2)C1`, the pIC50 was 5.23 in data set [3], 5.82 in data set [4] and 5.80 in data set [7]. The Efficacy with CHO was 100%; in data set [6] it was 56%; in the data set with HEK293 [8] it was 112%; with HEK293 [2], 98%. The Fu in data set [5] is 0.014. Also, in data set [9], the Efficacy result is “inactive”. Moreover, the inhibition entry in data set [10] is “inactive”. For the same compound, in data set [11], the Activity is given as 71%.

In data set [1], `CCOc1ccccc1S(=O)(=O)N1CC[C@H](c2nc(-c3ccc(F)cc3)no2)C1` showed a negative logarithm of the IC50 (pIC50) of under 5.00. The Efficacy in the data set with HEK293 [2] was 63%.

As to `CCOc1ccccc1S(=O)(=O)N1CC(c2nc(-c3ccc(F)cc3Cl)no2)C1`, the pIC50 was under 5.00 in data set [3], 5.70 in data set [4], 5.68 in data set [1] and 6.37 in data set [7]. Further, the Efficacy turned out to be 100% in the data set with CHO, 44% in data set [6], 95% in the data set with HEK293 [8] and 95% with HEK293 [2]. Besides, in [5], the Fu is given as 0.014. In addition, the Efficacy entry in [9] is “inactive”. For the same compound, the inhibition result in data set [10] was “inactive”. For the same compound, the Activity in data set [11] is 59%.

`CCOc1ccccc1S(=O)(=O)N1CC(c2nc(-c3ccc(F)s3)no2)C1`: the pIC50 was under 5.00 in data set [3], 6.01 in data set [4] and 6.15 in data set [7]. Moreover, the Efficacy with CHO was 100%; in data set [6], 65%; in the data set on HEK293 [8] it was 103%; in the data set on HEK293 [2], 105%. In addition, the Fu in [5] is on record as 0.024. The Efficacy result in [9] was “inactive”. Besides, the inhibition entry in [10] was “inactive”. In addition, in data set [11], the Activity is reported as under 10%.

For the compound `[2H]C([2H])([2H])C([2H])([2H])Oc1ccccc1S(=O)(=O)N1CC(c2nc(-c3ccc(F)cc3)no2)C1`, the pIC50 in data set [3] is under 5.00; in data set [4], 5.64; in data set [1], 5.27; in data set [7], 5.98. The Fu in data set [5] worked out at 0.012. Also, in data set [11], the Activity is 63%.

As to `CCCOc1ccccc1S(=O)(=O)N1CC(c2nc(-c3ccsc3)no2)C1`, the pIC50 in data set [1] is 5.59. Further, in the data set with HEK293 [2], the Efficacy was 87%.
